Here are results for ten compounds from article PMC12264769 (RSC Medicinal Chemistry, 2025).

For test [1], the system named is prostatic small cell carcinoma cell line (PC-3). Kind of test: MTT anti-proliferative assay, PC-3. The format is cell-based. On the technique in general: Tetrazolium dyes change colour on reduction, which living cells bring about.
The subject of test [2] is human breast cancer cell line (MCF-7). As to the kind of experiment: MTT anti-proliferative assay, MCF-7. Type of test: cell-based.
Test [3] concerns murine mammary carcinoma cell line (4T1). Kind of test: MTT anti-proliferative assay, 4T1. Type of test: cell-based. As to conditions: read-out: 4T1 IC50, 48-hour treatment, mean ± SD (n = 2).
The subject of test [4] is normal human embryonic kidney (HEK-293) cell line. As to the kind of experiment: MTT cytotoxicity towards normal cell line HEK-293. The format is cell-based.
In test [5] the test system is MCF-7 cells. As to the kind of experiment: ROS generation. Type of test: cell-based, human. As to conditions: MCF-7, IC50 dose, vs 1% DMSO control. An outline of the steps:
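After 24 h in 12-well plates, MCF-7 cells were treated for 48 h with test compound, reference compound, or 1% DMSO as control. Medium was replaced with 10 μM DCFH-DA for 10 min at 37 °C in darkness. DCF fluorescence was imaged by laser scanning confocal microscopy at 60× (ex 485 nm, em 535 nm). Intensity was quantified by image analysis as relative fluorescence (%) versus control. Data are mean standard deviation (n = 2), with one-way ANOVA.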

Test [6] has as its system MCF-7 cells. As to the kind of experiment: annexin-V/FITC-PI apoptosis assay. As to conditions: MCF-7, 48 hours, at respective IC50. Type of test: cell-based, human.
The test system of test [7] is MCF-7 cells. Kind of test: Nuclear staining assay. As to conditions: MCF-7, IC50, 48 hours, vs control and BG-45. The format is cell-based, human.
[8] abbreviates: read-out: PC-3 IC50, MTT, 48-hour treatment, mean ± SD (n = 2).
Where [9] appears, read: read-out: MCF-7 IC50, MTT, 48-hour treatment, mean ± SD (n = 2).
Setting [10] is: read-out: HEK-293 IC50, MTT, 48-hour treatment, mean ± SD (n = 2).
[11] abbreviates: Homo sapiens, MCF7, 48 h, read-out: MCF-7 IC50, MTT, 48-hour treatment, mean ± SD (n = 2).

Where two headings read alike, the source gives them in different places.

Broadly, the IC50 is the concentration that inhibits the measured activity by half.

`FC(F)(F)c1c(-c2ccc(Cl)cc2)noc1-c1cccs1` [TTI-9]: the 50% inhibitory concentration (IC50) stood at 21.92 ± 0.21 µM in test [1] (setting [8]), 20.4 ± 0.21 µM in test [2] (setting [9]), 21.72 ± 0.19 µM in test [3] and 96.6 ± 0.47 µM in test [4] (setting [10]).

`COc1ccc(-c2noc(-c3cccs3)c2C(F)F)cc1OC` [TTI-14, 4-(difluoromethyl)-3-(3,4-dimethoxyphenyl)-5-(thiophen-2-yl)isoxazole]: the IC50 worked out at 13 ± 0.17 µM in test [1] (48 h, read-out: PC-3 IC50, MTT, 48-hour treatment, mean ± SD (n = 2)); 9.09 ± 0.25 µM in test [2] (setting [9]); 11.7 ± 0.14 µM in test [3]; 71.14 ± 0.21 µM in test [4] (setting [10]).

Take `COc1ccc(-c2noc(-c3cccs3)c2C(F)(F)F)cc1` [TTI-3]: the 50% inhibitory concentration (IC50) in test [1] (setting [8]) was found to be 21.97 ± 0.21 µM; in test [2] (setting [9]) it was 21.5 ± 0.11 µM; in test [3] it was 24.3 ± 0.24 µM; in test [4] (setting [10]) it was 102.2 ± 0.27 µM.

On to `COc1cc(-c2noc(-c3cccs3)c2C(F)(F)F)cc(OC)c1OC` [TTI-6, 5-(thiophen-2-yl)-4-(trifluoromethyl)-3-(3,4,5-trimethoxyphenyl)isoxazole], for which the IC50 in test [1] (setting [8]) was 7.67 ± 0.31 µM; in test [2] (setting [11]), 1.92 µM; in test [2] (setting [9]), 1.91 ± 0.09 µM; in test [3], 10.9 ± 0.2 µM; in test [4] (Homo sapiens, HEK293, 48 h, read-out: HEK-293 IC50, MTT, 48-hour treatment, mean ± SD (n = 2)), 68.29 ± 0.11 µM. For the same compound, the “selectivity for MCF-7 over other cancer cell lines (first value)” value in test [2] (matches 4T1/MCF-7 IC50 ratio) is given as 5.70 fold. The “selectivity for MCF-7 over other cancer cell lines (second value)” value in test [2] (matches PC-3/MCF-7 IC50 ratio) was 4 fold. The “selectivity for MCF-7 cells over HEK-293 cell lines” value in test [2] (ratio of IC50 values) is on record as 35.62 fold. Further, the “relative fluorescence intensity vs control (ROS)” value in the test with MCF-7 cells [5] was “significant increase”. Moreover, the “total apoptotic percentage (Q2 and Q4)” value with MCF-7 cells [6] is recorded as 50.0 ± 1.3%. Besides, the “nuclear / cell morphology (DAPI, AO staining)” value in the test on MCF-7 cells [7] is on record as “significant alteration in cell morphology”.

In the case of `FC(F)(F)c1c(-c2cnn3c(-c4ccccc4)ccnc23)noc1-c1cccs1` [TTI-15, 3-(7-phenylpyrazolo[1,5-a]pyrimidin-3-yl)-5-(thiophen-2-yl)-4-(trifluoromethyl)isoxazole], the concentration for half-maximal inhibition (IC50) in test [1] (setting [8]) was 13.7 ± 0.39 µM; in test [2] (setting [11]) it was 9.44 ± 0.22 µM; in test [3] it was 14.3 ± 0.21 µM; in test [4] (setting [10]), 74.3 ± 0.25 µM.

With `FC(F)(F)c1ccc(-c2noc(-c3cccs3)c2C(F)(F)F)cc1` [TTI-11], the half-inhibitory concentration (IC50) in test [1] (setting [8]) was 20.99 ± 0.19 µM; in test [2] (setting [9]), 19.3 ± 0.24 µM; in test [3], 19.36 ± 0.19 µM; in test [4] (setting [10]), 92.75 ± 0.15 µM.

Turning to `COc1ccc(-c2noc(-c3cccs3)c2C(F)(F)F)cc1OC` [TTI-4, 3-(3,4-dimethoxyphenyl)-5-(thiophen-2-yl)-4-(trifluoromethyl)isoxazole], the IC50 in test [1] (setting [8]) came to 8.08 ± 0.29 µM; in test [2] (setting [9]), 2.91 ± 0.13 µM; in test [3], 11.6 ± 0.35 µM; in test [4] (setting [10]), 70.49 ± 0.22 µM. Also, the “superior anti-breast cancer activity than TTI-3” value in test [2] (MCF-7 IC50 compared with TTI-3) is given as 7 times.

Turning to `O=[N+]([O-])c1ccc(-c2noc(-c3cccs3)c2C(F)(F)F)cc1` [TTI-12, 3-(4-nitrophenyl)-5-(thiophen-2-yl)-4-(trifluoromethyl)isoxazole], the IC50 in test [1] (setting [8]) was 15.4 ± 0.25 µM; in test [2] (setting [9]) it was 17.03 ± 0.12 µM; in test [3] it was 17 ± 0.31 µM; in test [4] (setting [10]), 83.77 ± 0.28 µM.

Turning to `FC(F)(F)c1c(-c2ccc3c(c2)OCCO3)noc1-c1cccs1` [TTI-5, 3-(2,3-dihydrobenzo[b][1,4]dioxin-6-yl)-5-(thiophen-2-yl)-4-(trifluoromethyl)isoxazole], the IC50 in test [1] (setting [8]) is 26.89 ± 0.11 µM; in test [3], 28.6 ± 0.09 µM; in test [4] (setting [10]) it was 109.7 ± 0.13 µM.

Turning to `COc1ccc(-c2noc(-c3ccc(C)s3)c2C(F)(F)F)cc1OC` [TTI-13, 3-(3,4-dimethoxyphenyl)-5-(5-methylthiophen-2-yl)-4-(trifluoromethyl)isoxazole], the 50% inhibitory concentration (IC50) in test [1] (setting [8]) amounted to 14.2 ± 0.41 µM; in test [2] (setting [11]), 13.4 ± 0.19 µM; in test [3] it was 15.15 ± 0.1 µM; in test [4] (setting [10]), 75.91 ± 0.16 µM.
